E-sel inducer: induces E-selectin expression in human endothelial cells; P16581; HUVEC E-selectin immunofluorescence imaging; normalized: neutral wells 0, TNF-alpha wells 100; activation, % at 7.58 µM; 260,000 compounds, 0.37% hits; AID 686992;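 active = mean E-selectin-positive cell signal at least 10% of the positive control, reached in at least 60% of replicates, without over 20% cell loss; inconclusive = no rule given, readout overlaps actives, possibly toxicity-flagged; inactive = the rest, including those meeting only one limit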
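Test system: HUVEC; input: 3,000 HUVEC/well; measured by: immunofluorescence imaging; read-out: % PE-positive cells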
Ecoli rRNA inh: selective bacterial rRNA inhibition in E. coli; E. coli WT GFP vs humanized-ribosome RFP mutants, fluorescence, 24 h; stronger effect = lower value; DMSO median 0, no signal -100; GFP signal change (wild-type ribosome), % (concentration not given with the values); 350,000 compounds, 1.6% hits; AID 720706;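 active = significant combined selectivity score with lowered wild-type GFP, culture density cut under 30%, mutant RFP and density less affected; inactive = any of these conditions unmet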
SIRT5 inh: sirtuin-5 (human) deacylase inhibition. Q9NXA8. inhibition, % at 15 µM. AID 652115. Purified SirT5, succinyl-peptide AMC, trypsin-coupled fluorescence. 330,000 compounds, 1.1% hits; in the data active = inhibition above about 15%; inconclusive = no clear call, values can overlap the other calls
Target sequence (Q9NXA8 whole entry, looked up): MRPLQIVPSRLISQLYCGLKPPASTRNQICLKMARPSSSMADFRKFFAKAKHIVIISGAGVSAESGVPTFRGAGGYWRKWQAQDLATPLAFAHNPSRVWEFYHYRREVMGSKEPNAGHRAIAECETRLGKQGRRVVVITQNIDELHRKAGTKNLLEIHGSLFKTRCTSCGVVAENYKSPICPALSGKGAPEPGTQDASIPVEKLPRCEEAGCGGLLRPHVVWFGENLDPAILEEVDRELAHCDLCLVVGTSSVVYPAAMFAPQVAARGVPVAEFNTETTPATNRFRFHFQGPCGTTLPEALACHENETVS
S100A4 MyoIIA: S100A4-myosin IIA interaction inhibition. S100A4/TAMRA-MyoIIA peptide fluorescence polarization. inhibition, % at 10.7 µM. 360,000 compounds, 0.14% hits;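 active = mean inhibition of at least 70% across replicates, with every replicate also reaching that level; inconclusive = mean inhibition reaches 70% but some replicates fall short; inactive = mean inhibition below 70%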
Target sequence (P26447 whole entry, looked up): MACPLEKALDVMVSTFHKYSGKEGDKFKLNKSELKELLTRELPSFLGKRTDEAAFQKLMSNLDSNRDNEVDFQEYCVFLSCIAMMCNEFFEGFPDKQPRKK
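Material: human S100A4 monomer with TAMRA-labelled myosin IIA peptide; buffer or medium: HEPES pH 7.2 with CaCl2, KCl, NaCl, DTT, Triton; compound dosing: one concentration per compound; schedule: 5 min incubation before reading; benchmarks: neutral control DMSO, positive control TFP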
AF4-AF9 inh: blocks AF4 peptide binding to human AF9. P42568. AlphaScreen, biotin-AF4 peptide binding to FLAG-AF9. inhibition, % at 10 µM. 350,000 compounds, 0.47% hits. AID 651704;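 active = every replicate reaching a set inhibition limit, whatever the replicate mean, cut at about 25% in these data; inconclusive = mean inhibition reaches that limit but some replicates miss it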
ERAP1 inh: ERAP1 (human) enzyme inhibition | recombinant ERAP1, Leu-AMC fluorescence, 60 min | 340,000 compounds, 0.15% hits | AID 652197 | inhibition, % at 10.7 µM;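 active = mean replicate inhibition of at least 30%, or all replicates individually reaching that 30% level; inactive = mean below 30% and not every replicate reaching it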
HepG2 cytotox: kills or reduces viability of HepG2 cells | shares compounds with Ecoli rRNA inh | ATP luminescence, 72 h | activity change, negative = cytotoxicity, unspecified at 26 µM | 30 tested, under 10 active;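 active = compounds whose fitted half-maximal signal-loss concentration is at most twice their highest valid dose; inconclusive = flat curve with 30 to 70% signal loss, or poor fit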
AID977621: growth inhibition of wild-type GFP E. coli, dose response, H69 mutant RFP, cherry-pick; shares compounds with Ecoli rRNA inh; activity change, negative = inhibition at 50 µM; E. coli wild-type GFP strain growth, fluorescence, 24 h; 1,900 tested, under 10 active;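 active = Wild-type ribosome reporter drop at least double the humanized mutant ribosome reporter drop, growth loss under a set limit; inconclusive = no clear call, values can overlap the other calls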;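 also: wild-type GFP and H69 mutant RFP strains grown together 50/50 in each well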
AID977628: E. coli growth inhibition, wild-type GFP versus h24 humanized RFP strain, dose response, h24 mutant RFP vs wild-type GFP, cherry-pick | AID 977628 | E. coli WT GFP strain growth, fluorescence, 24 h | activity change, negative = inhibition at 50 µM | shares compounds with Ecoli rRNA inh | 1,900 tested, under 10 active;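 active = compound lowering the normal-ribosome reporter at least twice as much as the humanized-ribosome reporter, growth loss under a set limit; inconclusive = no clear call, values can overlap the other calls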;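 also: wild-type GFP and h24 humanized RFP strains co-cultured 1 to 1 per well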
Large screens that a line does not name were inactive (follow-up assays come after a bar, where shown); ! = not confirmed by another sample. In the library only some 3.4% were active in any assay of this set; here they are far more common.

O=[N+]([O-])c1ccccc1CN1CCN(S(=O)(=O)c2ccccc2)CC1	Ecoli rRNA inh -24.8 | AID977621 inconclusive | AID977628 inconclusive
COc1ccc(Nc2nc(N)c([N+](=O)[O-])c(N3CCCC3)n2)cc1	Ecoli rRNA inh -20.8 | AID977621 inactive | AID977628 inactive
Cc1ccc(NC(=O)c2ccc([N+](=O)[O-])o2)c(C)c1	Ecoli rRNA inh -33 (no result: E-sel inducer, SIRT5 inh) | AID977628 inactive
Cc1ccccc1NC(=O)c1ccc([N+](=O)[O-])o1	none (no result: Ecoli rRNA inh)
C[C@@H]1CN([C@H](C)CO)S(=O)(=O)c2ccc(C#CC3CC3)cc2O[C@H]1CN(C)C	none
COc1cc[n+]([O-])cc1[N+](=O)[O-]	Ecoli rRNA inh 1.2 (no result: SIRT5 inh) | AID977621 inactive | AID977628 inactive
C[C@@H]1CN([C@H](C)CO)C(=O)c2cc(NC(=O)Nc3cccc4ccccc34)ccc2O[C@H]1CN(C)S(=O)(=O)c1ccc(Cl)cc1	none
Clc1ccc2nc(CN3CCCc4ccccc43)cn2c1	Ecoli rRNA inh -20! (no result: E-sel inducer) | AID977621 inactive
CCCn1c(NCc2ccc3c(c2)OCO3)nc2ccccc21	Ecoli rRNA inh -22 (no result: E-sel inducer) | AID977628 inconclusive
CCCCCCC(=O)N1CCCC(c2nc(-c3cccc(OC)c3)no2)C1 (centres undefined)	Ecoli rRNA inh -31 (no result: E-sel inducer) | AID977621 inactive | AID977628 inconclusive
CCC(C(=O)NC1CCCC1)n1c(-c2ccnc3ccccc23)nc2ccccc21 (centres undefined)	Ecoli rRNA inh -14 (no result: SIRT5 inh) | AID977621 inactive | AID977628 inactive
C[C@@H]1COCn2nncc2CC[C@@H](Cc2ccc(Cl)cc2)C(=O)N1	none (no result: E-sel inducer, SIRT5 inh, S100A4 MyoIIA, AF4-AF9 inh, ERAP1 inh)
Clc1ccccc1C1CC(c2ccccc2)=Nc2ccccc2N1 (centres undefined)	Ecoli rRNA inh -19.7 (no result: AF4-AF9 inh) | AID977628 inconclusive
Cc1cc(C(=O)COC(=O)c2ccc(O)cc2)c(C)n1CC(F)(F)F	Ecoli rRNA inh -20 | AID977621 inactive | AID977628 inactive
COc1ccc(CC(=O)NC(C)c2ccc3ccccc3c2)cc1 (centres undefined)	Ecoli rRNA inh -22.6 (no result: ERAP1 inh) | AID977628 inconclusive
COC(=O)C[C@H]1CC[C@H](NS(=O)(=O)c2ccc(OC)cc2)[C@H](CO)O1	none
Cc1cc(C)n(CCc2nc(-c3ccco3)cs2)n1	none (no result: E-sel inducer)
O=C(C[n+]1ccc(Cc2ccccc2)cc1)Nc1ccc([N+](=O)[O-])cc1Cl	Ecoli rRNA inh -30.5 | AID977621 inactive | AID977628 inactive
CCOc1cccc(-c2cc(-c3n[nH]c(=S)n3CC)c3ccccc3n2)c1	Ecoli rRNA inh -37 (no result: E-sel inducer) | AID977621 inactive | AID977628 inconclusive
Nc1ccc2nc(-c3ccc(-c4nc5ccc(N)cc5[nH]4)cc3)[nH]c2c1	none
C[C@H]1CN([C@@H](C)CO)S(=O)(=O)c2ccc(C#CC(C)(C)O)cc2O[C@@H]1CN(C)C(=O)CN(C)C	none
CCc1cccc(NC(=O)CN(C)S(=O)(=O)c2cccc3cccnc23)c1	Ecoli rRNA inh -20 (no result: E-sel inducer) | AID977621 inactive | AID977628 inactive
C/C=C/c1cccc(-c2nc(C(=O)N3CCN(C)CC3)cc3c2[C@H](CCO)N(C(=O)NC(C)C)C3)c1	none
CCc1ccc(C(=O)Nc2cccnc2Oc2ccc(Cl)cc2)cc1	E-sel inducer inconclusive, Ecoli rRNA inh -20.6 | AID977621 inactive
CCOC(=O)c1cnc2ccccc2c1NCc1ccco1	Ecoli rRNA inh -29.5 (no result: E-sel inducer) | AID977628 inactive
C[C@H](CO)N1C[C@H](C)[C@@H](CN(C)S(=O)(=O)c2ccc(Cl)cc2)Oc2ccc(NC(=O)NC3CCCCC3)cc2C1=O	none
O=C(CSc1nnc(COc2cccc3cccnc23)o1)c1ccc(F)cc1	Ecoli rRNA inh -25 (no result: E-sel inducer) | AID977621 inactive | AID977628 inactive
CC1(CCC(=O)N2CCCC(N3CCN(c4ccc(F)cc4)CC3)C2)CC1 (centres undefined)	Ecoli rRNA inh -24.7 | AID977621 inactive | AID977628 inconclusive
COC(=O)c1ccc(OS(=O)(=O)c2ccc(NC(C)=O)cc2)cc1	Ecoli rRNA inh -21 | AID977628 inconclusive
COCCCn1c(C)cc(C(=O)COC(=O)CCc2nc3ccccc3c(=O)[nH]2)c1C	Ecoli rRNA inh -27.3 | AID977621 inactive
C[C@@H](NC(=O)[C@H]1N[C@H]2c3ccc(C4=CCCCC4)c(=O)n3C[C@H]2[C@@H]1CO)c1ccccc1	none
C[C@H]1CN([C@@H](C)CO)C(=O)c2cc(NC(=O)Nc3ccccc3)ccc2O[C@H]1CN(C)S(=O)(=O)c1ccc(Cl)cc1	none
O=C([C@@H]1N[C@@H]2c3ccc(C4=CCCCC4)c(=O)n3C[C@@H]2[C@H]1CO)N1CCc2ccccc2C1	none (no result: SIRT5 inh, S100A4 MyoIIA, ERAP1 inh)
CC1CCc2c(sc3ncn4c(SCC(=O)NCc5ccco5)nnc4c23)C1 (centres undefined)	Ecoli rRNA inh -20.0 (no result: E-sel inducer) | AID977621 inactive | AID977628 inactive
Cn1c(SCC(=O)NCc2ccco2)nnc1C1CC1	none
Cc1ccc(-c2n[nH]c(S(C)(=O)=O)c2C#N)cc1	Ecoli rRNA inh -21 (no result: AF4-AF9 inh) | AID977621 inactive | AID977628 inconclusive
COc1ccccc1-c1c(C)nn2c(N3CCCCCC3)cc(C)nc12	none
COc1ccc(S(=O)(=O)Nc2cccc3c2O[C@H](CN(C)S(=O)(=O)c2ccc(F)cc2)[C@@H](C)CN([C@H](C)CO)C3=O)cc1	none
Cc1ccc(NS(=O)(=O)c2ccc3c(c2)CCC(=O)N3)cc1C	Ecoli rRNA inh -22.8! | AID977621 inactive | AID977628 inconclusive
CCN(CC)c1nc(Oc2ccc(C(=O)OC)cc2)nc(N2CCOCC2)n1	Ecoli rRNA inh -15.7 (no result: ERAP1 inh) | AID977621 inactive | AID977628 inactive
CCC(=O)Nc1ccc2c(c1)OC[C@H](C)N(CC1CC1)C[C@@H](C)[C@H](OC)CN(C)C2=O	none (no result: SIRT5 inh)
CCOC(=O)C1CCCN(Cc2c(Cl)cccc2Cl)C1 (centres undefined)	Ecoli rRNA inh -23.3 (no result: E-sel inducer) | AID977621 inactive | AID977628 inactive
CCN(CC)CCn1c2ccccc2c2nc3ccc([N+](=O)[O-])cc3cc21	Ecoli rRNA inh -25 (no result: E-sel inducer, ERAP1 inh) | HepG2 cytotox inactive
CN(C)C(=O)C[C@H]1CC[C@@H]2[C@H](COc3ccc(NC(=O)C4CCCC4)cc3C(=O)N2C)O1	none
COC(=O)[C@H](Cc1ccccc1)NC(=O)Cn1cnc(C(=O)Nc2ccc(C)c(C)c2)n1	none (no result: ERAP1 inh)
